Assays:
[1] = tested on: advanced solid tumors (MEC, GIST, ATC, malignant effusions, miscellaneous tumor types); type: in vivo, human
Procedure, shortened: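 Adults with advanced, incurable tumours received 1,000 mg/day, split 600 mg morning and 400 mg evening, continued to progression or unacceptable toxicity. Response was assessed locally by imaging at baseline and every 2 months per RECIST version 1.1, with readings not blinded to visit order. Data cutoff was 31 January 2018.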

[2] = tested on: patients with advanced solid tumors (TGCT and non-TGCT cohorts); test: Safety: adverse events, laboratory assessments, ECG; type: in vivo, human
[3] = tested on: patients with advanced solid tumors (TGCT and non-TGCT cohorts); test: Drug exposure: treatment duration, dose reductions, drug holidays; type: in vivo, human
Procedure, shortened: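 Adult patients at 12 US centres took 1,000 mg/day (600 mg morning, 400 mg evening) until progression or unacceptable toxicity. Dose changes, usually in 200 mg/day steps, and temporary holds for toxicity or other reasons were allowed. Exposure was tallied to the 31 January 2018 cutoff. Months were computed as days divided by 30.4167.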

patients with TGCT = details: cited from earlier work
[4] = tested on: tenosynovial giant cell tumor (TGCT); details: 3 of the 4 TGCT patients; cited from earlier work
[5] = tested on: tenosynovial giant cell tumor (TGCT); details: patients with TGCT, usually; cited from earlier work
[6] = tested on: tenosynovial giant cell tumor (TGCT); test: Tumor response by RECIST 1.1; type: in vivo, human
[7] = 13 TGCT subjects that remained on treatment, as of February 2021

FC(F)(F)c1ccc(CNc2ccc(Cc3c[nH]c4ncc(Cl)cc34)cn2)cn1 [pexidartinib]
patients with prolonged (>6 months) SD ([1]; non-TGCT): 6 patients | median progression-free survival (PFS) ([1]; non-TGCT patients): 56 days | patients with partial response (PR) ([1]; non-TGCT population (n = 52)): 1 patients | patients with stable disease (SD) as best response ([1]; non-TGCT population (n = 52)): Fifteen | cases meeting Hy's law criteria ([2]; all 91 patients): no cases that met criteria for Hy's law | decreases in platelets, hemoglobin, white blood cells (neutrophils, lymphocytes): grade ([2]; all patients): generally grade 2 or less | electrocardiogram abnormalities ([2]; all patients): No patient had clinically significant electrocardiogram abnormalities | AST increase, treatment-related AE of grade ≥ 3 ([2]; non-TGCT patients): 4% | fatigue, treatment-related AE of grade ≥ 3 ([2]; non-TGCT patients): 6% | hypophosphatemia, treatment-related AE of grade ≥ 3 ([2]; non-TGCT patients): 4% | patients with grade 3 elevations in aminotransferase levels ([2]; of the 91 patients): 6 patients | alanine aminotransferase increase, grade ≥ 3 treatment-related AE ([2]; patients with TGCT): 10% | aspartate aminotransferase (AST) increase, grade ≥ 3 treatment-related AE ([2]; patients with TGCT): 8% | hypophosphatemia, grade ≥ 3 treatment-related AE ([2]; patients with TGCT): 10% | nausea, treatment-related AE ([2]; patients with TGCT): 56% | periorbital edema, treatment-related AE ([2]; patients with TGCT): 39% | pruritus, treatment-related AE ([2]; patients with TGCT): 31% | patients who had a drug holiday ([3]; of the 39 patients with TGCT): 27 (69%) n (%) | patients who required dose reduction ([3]; of the 39 patients with TGCT): 24 (62%) n (%) | patients who experienced a drug holiday ([3]; of the 91 patients): 40 (44%) n (%) | patients who required dose reduction ([3]; of the 91 patients): 30 (33%) n (%) | time of presentation of serious liver toxicity (patients with TGCT; all cases, weeks of treatment): ≤ 8 weeks | isolated aminotransferase elevations, share of hepatic adverse reactions (patients with TGCT; long-term treatment): > 90% | RECIST response in patients who had previously received other TKI treatment [4]: 75% | time to radiologic response [5]: ≤ 4 months | median DOR [6, 7]: 1,529 days | median PFS [6, 7]: 1,764 days | patients with TGCT who achieved a response, RECIST 1.1 ([6]; CR + PR, of 39 FAS): 24 patients | PR, RECIST 1.1 ([6]; TGCT): 22 patients | complete response (CR), RECIST 1.1 ([6]; TGCT): 2 patients | patients who progressed while on therapy, modified tumor response criteria ([6]; TGCT): 3 patients | patients with SD that lasted for at least 6 months, RECIST 1.1 ([6]; TGCT): 8 patients | patients with at least a 50% reduction in sum of longest tumor diameter ([6]; TGCT): Fifteen | disease control rate (DCR = CR + PR + SD), RECIST 1.1 ([6]; TGCT FAS (n = 39)): 82% | disease control rate (DCR = CR + PR + SD), RECIST 1.1 ([6]; TGCT efficacy-evaluable (n = 37)): 86% | objective response rate (ORR), RECIST 1.1 per local reading ([6]; TGCT efficacy-evaluable population (n = 37)): 65% | 25th percentile for duration of response (DOR) ([6]; TGCT, RECIST 1.1): 943 days | ORR, RECIST 1.1 ([6]; both the FAS and efficacy-evaluable TGCT populations): over 60%

Source: PMC9401544 (Clinical Cancer Research, 2021)
